For data set [1], the system named is T-cell. The experiment in a line: Immunosuppressive activity in human T lymphocytes assessed as inhibition of PMA-ionomycin-induced cell proliferation after 72 hrs by BrdU-based ELISA analysis. The data set is classed as functional. An outline of the steps:
(§1)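 Nonadherent buffy-coat T lymphocytes (Ficoll, adherence-depleted) at 10^5 cells/well in RPMI 1640 + 10% FBS, in triplicate. Costimulated with PMA–ionomycin ± compound (10–100 μM) for 72 h. BrdU added at 10 μM final, 14 h before the end. Incorporation read by ELISA. Lovastatin and simvastatin served as positive controls. Means ± SEM, one-way ANOVA.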
On the technique in general: An ELISA detects its analyte on a solid surface through an enzyme-linked reagent.

In data set [2] the test system is T-cell. In words: Immunosuppressive activity in human T lymphocytes assessed as inhibition of PMA-ionomycin-induced cell proliferation at 10 to 100 uM after 72 hrs by BrdU-based ELISA analysis. The data set is classed as functional. An outline of the steps:
as §1

Data set [3] can be described thus: Cytotoxicity against human T lymphocytes at 10 to 100 uM after 72 hrs by MTT assay. The settings on record: t-cell. The essentials:
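T cells from buffy-coat blood via Ficoll separation, with macrophages removed by adherence. Cultured at 1 × 10^5 cells/well in RPMI 1640 + 10% FBS, n = 3, with 10–100 μM compound for 72 h. MTT (5 mg/mL) added for 4 h, then dissolved in 10% SDS/50% DMF, pH 7.2. A570 read; viability = Atreated/Acontrol × 100.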

The text below walks through data of ChEMBL document CHEMBL2034962, “Immunosuppressive decalin derivatives from red yeast rice” (J Nat Prod, 2012).

Activity calls are given as the source filed them. The rule behind the calls is not given here.

For `C[C@@H]1CC[C@@H]2[C@@H](CCC(=O)O)[C@@H](C)C=C[C@H]2C1` [HEPTAKETIDE], the inhibition entry in the data set with T-cell [1] is “Dose-dependent effect”. Moreover, the result in the data set on T-cell [2] was Active. The Activity result in data set [3] was “Non-toxic”.
As for `C[C@H]1C=C2C=C[C@H](C)/C(=C\CC(=O)O)[C@H]2CC1` [MONASCUSIC ACID E], in the data set with T-cell [2], the inhibition entry is “Active”. Further, in data set [3], the Activity result is listed as “Non-toxic”.
Turning to `C[C@@H]1CC[C@@H]2/C(=C/CC(=O)O)[C@@H](C)C=C[C@H]2C1` [MONASCUSIC ACID C], in the data set on T-cell [1], the inhibition entry was “Dose-dependent effect”. The outcome in the data set on T-cell [2] was Active. The Activity result in data set [3] is on record as “Non-toxic”.
Taken in the same sequence, the figures for `C[C@H]1C=C2C=C[C@H](C)[C@H](CCC(=O)O)[C@H]2CC1` [MONASCUSIC ACID A] were “Dose-dependent effect”, “Active” and “Non-toxic”.
For the compound `C[C@H]1C=C2C=C[C@H](C)[C@]3(CCC(=O)O3)[C@H]2CC1` (relative stereo), the inhibition entry in the data set with T-cell [2] was “Active”. Moreover, the Activity result in data set [3] is on record as “Non-toxic”.
In the case of `C[C@H]1C=C2C=C[C@H](C)[C@H](/C=C/C(=O)O)[C@H]2CC1` [MONASCUSIC ACID D], the inhibition result with T-cell [1] is “Dose-dependent effect”. The result with T-cell [2] was Active. In data set [3], the Activity entry is on record as “Non-toxic”.
The corresponding values for `C[C@@H]1CC[C@@H]2[C@@H](/C=C/C(=O)O)[C@@H](C)C=C[C@H]2C1` [MONASCUSIC ACID B] are “Dose-dependent effect”, “Active” and “Non-toxic”.
